Active and inactive are the calls of the source. The rule behind the calls is not given here.

Drawing on ChEMBL document CHEMBL1154352, “Toll-like receptor 7 selective synthetic oligoribonucleotide agonists: synthesis and structure-activity relationship studies” (J Med Chem, 2009), this text covers Activity, IFN-alpha and fold change (FC) for two compounds.

Assay [1] concerns PBMC. Briefly: Immunomodulatory activity in human PBMC assessed as induction of TNFalpha at 100 ug/ml after 24 hrs. Format: functional, cell-based. In a few lines:
(§1)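 Human PBMCs plated at 5 × 10^6 cells/mL; compounds dissolved in PBS added at various concentrations, 37 °C for 24 h. Supernatant cytokines/chemokines quantified with human Luminex multiplex kit.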

Assay [2] has as its target T1, Toll-like receptor 9 (Mus musculus) (UniProt Q9EQU3).
T1 sequence (whole entry): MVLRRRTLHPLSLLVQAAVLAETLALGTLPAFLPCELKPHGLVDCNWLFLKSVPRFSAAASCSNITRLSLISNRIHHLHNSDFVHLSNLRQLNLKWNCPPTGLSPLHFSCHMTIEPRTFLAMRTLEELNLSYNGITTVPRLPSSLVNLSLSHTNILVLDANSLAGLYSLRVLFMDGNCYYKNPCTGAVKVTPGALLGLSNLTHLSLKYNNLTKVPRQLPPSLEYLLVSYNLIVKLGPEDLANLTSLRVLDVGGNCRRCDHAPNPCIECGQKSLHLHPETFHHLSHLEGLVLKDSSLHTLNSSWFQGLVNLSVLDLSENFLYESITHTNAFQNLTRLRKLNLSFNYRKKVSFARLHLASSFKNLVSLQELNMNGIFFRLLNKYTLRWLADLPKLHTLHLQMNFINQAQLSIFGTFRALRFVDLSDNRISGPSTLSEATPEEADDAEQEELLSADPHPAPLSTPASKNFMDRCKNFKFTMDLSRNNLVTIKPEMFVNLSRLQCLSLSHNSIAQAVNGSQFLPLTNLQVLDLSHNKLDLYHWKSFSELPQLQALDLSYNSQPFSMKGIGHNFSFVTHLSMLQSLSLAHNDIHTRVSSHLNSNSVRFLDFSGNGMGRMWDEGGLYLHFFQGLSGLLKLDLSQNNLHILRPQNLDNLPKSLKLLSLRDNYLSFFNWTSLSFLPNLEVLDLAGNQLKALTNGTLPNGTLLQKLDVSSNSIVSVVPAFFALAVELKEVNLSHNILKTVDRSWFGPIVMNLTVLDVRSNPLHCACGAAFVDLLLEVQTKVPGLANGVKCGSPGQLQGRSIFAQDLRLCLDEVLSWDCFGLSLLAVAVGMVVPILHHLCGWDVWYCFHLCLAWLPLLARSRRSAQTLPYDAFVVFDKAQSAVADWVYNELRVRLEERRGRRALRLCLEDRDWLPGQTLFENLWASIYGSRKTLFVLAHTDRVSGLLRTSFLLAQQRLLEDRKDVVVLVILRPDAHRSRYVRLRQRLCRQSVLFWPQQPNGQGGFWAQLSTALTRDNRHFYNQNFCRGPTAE
Briefly: Activation of mouse TLR9 expressed in HEK293 assessed as induction of NF-kappaB activity reporter gene assay. It is filed as cell-based. In general terms: Reporter assays use an easily measured gene product as a stand-in for the process of interest.

The test system of assay [3] is PBMC. In words: Immunomodulatory activity in human PBMC assessed as induction of IFN-alpha at 100 ug/ml after 24 hrs.
Assay [4] has as its target T2, Toll-like receptor 8 (Homo sapiens) (UniProt Q9NR97).
T2 sequence (whole entry): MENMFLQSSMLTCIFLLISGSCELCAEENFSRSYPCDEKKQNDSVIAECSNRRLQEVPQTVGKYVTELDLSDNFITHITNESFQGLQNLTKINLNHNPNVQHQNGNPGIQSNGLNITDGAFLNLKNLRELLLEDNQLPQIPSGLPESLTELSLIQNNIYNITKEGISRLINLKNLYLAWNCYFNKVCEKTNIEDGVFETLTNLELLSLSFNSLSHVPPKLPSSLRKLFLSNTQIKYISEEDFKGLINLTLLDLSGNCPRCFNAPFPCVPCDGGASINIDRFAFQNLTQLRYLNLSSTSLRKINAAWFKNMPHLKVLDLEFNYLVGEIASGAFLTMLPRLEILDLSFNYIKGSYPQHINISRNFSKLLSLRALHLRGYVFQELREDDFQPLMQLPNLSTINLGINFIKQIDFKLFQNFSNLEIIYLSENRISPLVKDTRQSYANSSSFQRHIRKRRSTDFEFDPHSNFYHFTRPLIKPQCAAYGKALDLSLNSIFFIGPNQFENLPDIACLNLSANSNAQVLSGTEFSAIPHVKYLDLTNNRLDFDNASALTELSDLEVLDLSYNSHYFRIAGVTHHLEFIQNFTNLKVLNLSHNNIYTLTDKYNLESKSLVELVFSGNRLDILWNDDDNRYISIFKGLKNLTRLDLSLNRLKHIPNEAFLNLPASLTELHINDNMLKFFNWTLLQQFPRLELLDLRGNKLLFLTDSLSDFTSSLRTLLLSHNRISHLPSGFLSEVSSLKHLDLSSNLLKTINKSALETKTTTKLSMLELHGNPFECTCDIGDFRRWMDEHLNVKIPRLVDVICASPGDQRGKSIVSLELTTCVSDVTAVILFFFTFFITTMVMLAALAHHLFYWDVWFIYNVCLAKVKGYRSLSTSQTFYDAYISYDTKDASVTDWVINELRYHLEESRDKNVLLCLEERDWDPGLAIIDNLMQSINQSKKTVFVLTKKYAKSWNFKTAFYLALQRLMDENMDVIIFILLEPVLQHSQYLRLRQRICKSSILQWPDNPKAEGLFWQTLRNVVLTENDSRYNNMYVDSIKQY
Briefly: Activation of human TLR8 expressed in HEK293XL assessed as fold induction of NF-kappaB activity at 50 ug/ml after 18 hrs by reporter gene assay relative to control. In a few lines: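 HEK293 cells stably expressing human TLR7 or TLR8, transiently transfected with SEAP reporter plasmid; medium replaced, SIMRA compounds added, 18 h incubation. Supernatant SEAP measured by QuantiBlue; expressed as fold increase in NF-κB activity over PBS control. Tabulated data at 50 μg/mL, representative of three independent experiments.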

In assay [5] the test system is Splenocyte. Briefly: Immunomodulatory activity in C57BL/6 mouse splenocytes bearing TLR7 receptor assessed as IL6 release at 100 ug/ml after 24 hrs by ELISA. It is filed as functional, cell-based. The gist of the method:
(§2)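 C57BL/6 splenocytes in RPMI 1640 with 10% FBS, penicillin/streptomycin, 2 mM L-glutamine, plated at 5 × 10^6 cells/mL; compounds in PBS added, 37 °C for 24 h. Supernatant IL-12 and IL-6 by ELISA; representative of three independent experiments.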

Assay [6] deals with Splenocyte. In words: Immunomodulatory activity in C57BL/6 mouse splenocytes bearing TLR7 receptor assessed as IL12 release at 100 ug/ml after 24 hrs by ELISA. Format: functional, cell-based. The gist of the method: as §2
In general terms: In an ELISA, binding on a coated surface is turned into a signal by an enzyme label.

Assay [7] deals with PBMC. In words: Immunomodulatory activity in human PBMC assessed as induction of IL12 at 100 ug/ml after 24 hrs. Format: functional, cell-based. The gist of the method: as §1

As to `Nc1ccn([C@@H]2O[C@H](COP(=O)(S)O[C@H]3[C@@H](O)[C@H](n4cnc5c(N)ncnc54)O[C@@H]3COP(=O)(S)O[C@H]3[C@@H](O)[C@H](n4ccc5c(=O)[nH]c(N)nc54)O[C@@H]3COP(=O)(S)O[C@H]3[C@@H](O)[C@H](n4ccc(=O)[nH]c4=O)O[C@@H]3COP(=O)(S)O[C@H]3[C@@H](O)[C@H](n4ccc5c(=O)[nH]c(N)nc54)O[C@@H]3COP(=O)(S)O[C@H]3[C@@H](O)[C@H](n4cnc5c(N)ncnc54)O[C@@H]3COP(=O)(S)O[C@H]3[C@@H](O)[C@H](n4cnc5c(N)ncnc54)O[C@@H]3CO)[C@@H](OP(=O)(S)OC[C@H]3O[C@@H](n4ccc5c(=O)[nH]c(N)nc54)[C@H](O)[C@@H]3OP(=O)(S)OC[C@H]3O[C@@H](n4ccc(N)nc4=O)[C@H](O)[C@@H]3OP(=O)(S)OC[C@H]3O[C@@H](n4ccc(=O)[nH]c4=O)[C@H](O)[C@@H]3OP(=O)(S)OC[C@H]3O[C@@H](n4ccc(=O)[nH]c4=O)[C@H](O)[C@@H]3OP(=O)(S)OCC(O)COP(=O)(S)O[C@H]3[C@@H](O)[C@H](n4ccc(=O)[nH]c4=O)O[C@@H]3COP(=O)(S)O[C@H]3[C@@H](O)[C@H](n4ccc(=O)[nH]c4=O)O[C@@H]3COP(=O)(S)O[C@H]3[C@@H](O)[C@H](n4ccc(N)nc4=O)O[C@@H]3COP(=O)(S)O[C@H]3[C@@H](O)[C@H](n4ccc5c(=O)[nH]c(N)nc54)O[C@@H]3COP(=O)(S)O[C@H]3[C@@H](O)[C@H](n4ccc(N)nc4=O)O[C@@H]3COP(=O)(S)O[C@H]3[C@@H](O)[C@H](n4cnc5c(N)ncnc54)O[C@@H]3COP(=O)(S)O[C@H]3[C@@H](O)[C@H](n4ccc5c(=O)[nH]c(N)nc54)O[C@@H]3COP(=O)(S)O[C@H]3[C@@H](O)[C@H](n4ccc(=O)[nH]c4=O)O[C@@H]3COP(=O)(S)O[C@H]3[C@@H](O)[C@H](n4ccc5c(=O)[nH]c(N)nc54)O[C@@H]3COP(=O)(S)O[C@H]3[C@@H](O)[C@H](n4cnc5c(N)ncnc54)O[C@@H]3COP(=O)(S)O[C@H]3[C@@H](O)[C@H](n4cnc5c(N)ncnc54)O[C@@H]3CO)[C@H]2O)c(=O)n1` (some centres undefined), the Activity was 26.2 pg/mL in the assay on PBMC [1] and 352 pg/mL with PBMC [7]. In assay [2], the outcome was inactive. Besides, in the assay on PBMC [3], the IFN-alpha worked out at 204 pg/mL. The fold change (FC) in assay [4] is 0.7. The outcome with Splenocyte [5] and in the assay with Splenocyte [6] was Active.
As to `Nc1ccn([C@@H]2O[C@H](COP(=O)(S)O[C@H]3[C@@H](O)[C@H](n4cnc5c(N)ncnc54)O[C@@H]3COP(=O)(S)O[C@H]3[C@@H](O)[C@H](n4cnc5c(N)ncnc54)O[C@@H]3CO)[C@@H](OP(=O)(S)OC[C@H]3O[C@@H](n4ccc(=O)[nH]c4=O)[C@H](O)[C@@H]3OP(=O)(S)OC[C@H]3O[C@@H](n4ccc(=O)[nH]c4=O)[C@H](O)[C@@H]3OP(=O)(S)OC[C@H]3O[C@@H](n4ccc5c(=O)[nH]c(N)nc54)[C@H](O)[C@@H]3OP(=O)(S)OC[C@H]3O[C@@H](n4cnc5c(N)ncnc54)[C@H](O)[C@@H]3OP(=O)(S)OC[C@H]3O[C@@H](n4ccc5c(=O)[nH]c(N)nc54)[C@H](O)[C@@H]3OP(=O)(S)OC[C@H]3O[C@@H](n4ccc(N)nc4=O)[C@H](O)[C@@H]3OP(=O)(S)OC[C@H]3O[C@@H](n4ccc(=O)[nH]c4=O)[C@H](O)[C@@H]3OP(=O)(S)OC[C@H]3O[C@@H](n4ccc(=O)[nH]c4=O)[C@H](O)[C@@H]3OP(=O)(S)OCC(O)COP(=O)(S)O[C@H]3[C@@H](O)[C@H](n4ccc(=O)[nH]c4=O)O[C@@H]3COP(=O)(S)O[C@H]3[C@@H](O)[C@H](n4ccc(=O)[nH]c4=O)O[C@@H]3COP(=O)(S)O[C@H]3[C@@H](O)[C@H](n4ccc(N)nc4=O)O[C@@H]3COP(=O)(S)O[C@H]3[C@@H](O)[C@H](n4ccc5c(=O)[nH]c(N)nc54)O[C@@H]3COP(=O)(S)O[C@H]3[C@@H](O)[C@H](n4cnc5c(N)ncnc54)O[C@@H]3COP(=O)(S)O[C@H]3[C@@H](O)[C@H](n4ccc5c(=O)[nH]c(N)nc54)O[C@@H]3COP(=O)(S)O[C@H]3[C@@H](O)[C@H](n4ccc(=O)[nH]c4=O)O[C@@H]3COP(=O)(S)O[C@H]3[C@@H](O)[C@H](n4ccc(=O)[nH]c4=O)O[C@@H]3COP(=O)(S)O[C@H]3[C@@H](O)[C@H](n4ccc(N)nc4=O)O[C@@H]3COP(=O)(S)O[C@H]3[C@@H](O)[C@H](n4cnc5c(N)ncnc54)O[C@@H]3COP(=O)(S)O[C@H]3[C@@H](O)[C@H](n4cnc5c(N)ncnc54)O[C@@H]3CO)[C@H]2O)c(=O)n1` (some centres undefined), the Activity in the assay on PBMC [1] came to 74.4 pg/mL; in the assay on PBMC [7], 527 pg/mL. In addition, the result in assay [2] was inactive. Besides, the IFN-alpha in the assay on PBMC [3] was determined as 106 pg/mL. In assay [4], the fold change (FC) stood at 1. The outcome in the assay with Splenocyte [5] and with Splenocyte [6] was Active.
